Screening data from PubChem BioAssay.
Hits are enriched below; roughly 2.6% of the tested compounds scored in any of these assays.
TbMetRS inhib: blocks T. brucei methionyl-tRNA synthetase activity. purified T. brucei MetRS, ATP depletion, Kinase-Glo luminescence. inhibition, % at 11.9 µM. 0.4% of 360,000 active;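 active means inhibition above a per-plate cutoff of the control wells' mean inhibition plus 3 SD, cut at about 5.5% in these data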;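 further: 0% = DMSO wells median and 100% = median of wells with control inhibitor compound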
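Test system – parasite MetRS enzyme · Reagent – substrates ATP, L-methionine and bulk Escherichia coli tRNA · Doses – 11.9 µM compound single dose, 0.9% DMSO · Times – 15 min enzyme-compound preincubation, 2 h reaction, 10 min detection, 25 °C · Signal – Kinase-Glo luminescence, ATP depletion format · Controls – DMSO-only wells as low control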
iPSC survival up: enhancers of human iPSC single-cell survival. survival enhancement, % at 20 µM. hiPSC single-cell survival, ATPlite luminescence; 100% = ROCK inhibitor wells, 0% = DMSO. 0.044% of 360,000 active; in the data active means survival enhancement above about 18%;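 further: cells exposed to compounds for 16 hours before the ATP read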
Exocytosis inh: blocks lytic granule exocytosis. TALL-104 LAMP-1 surface exposure, flow cytometry; cells stimulated with thapsigargin and PMA. inhibition, % at 10 µM. 0.66% of 360,000 active. AID 651702;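 active means inhibition above about 55%, limit read from the data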
MC4R barr agon: activates human MC4R beta-arrestin recruitment; U2OS MC4R beta-arrestin complementation, luminescence; percent of melanotan II response, DMSO zero; 0.98% of 360,000 active; activation, % at 8.9 µM;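 active means activation above a per-plate cutoff, the mean activation of sample wells on that plate plus 3 SD, cut at about 8% in these data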
MC4R antag cAMP: blocks human MC4R cAMP signaling | P32245 | MC4R-expressing cells, MTII-stimulated cAMP, LANCE TR-FRET | inhibition, % at 6.5 µM | 0.48% of 360,000 active;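 active means inhibition above its plate's cutoff, the mean of tested wells on that plate plus 3 SD, cut at about 29% in these data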;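 further: 0% = Melanotan II alone and 100% = Melanotan II plus saturating MCL0020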
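Assay system: human MC4R-expressing U2OS cells; reagent: Melanotan II stimulation of cells; dosing: 6.5 µM single dose; timing: compound 30 min, challenge 1 h, detection 1 h; signal: TR-FRET cAMP assay; replicates: one well per compound, no replicates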
ABCB6 inh 2: human ABCB6 transporter inhibition. Q9NP58. K562-ABCB6 porphyrin accumulation, flow cytometry, 1 h; active compounds read low. fluorescence ratio to DMSO, % at 10 µM. 0.19% of 360,000 active;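 active means fluorescence ratio to DMSO below 75%, the collection mean minus 3 SD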;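 further: signal is porphyrin accumulated inside mitochondria; 100% equals median channel fluorescence of DMSO control wells; lower ratio means ABCB6 inhibition with less porphyrin fluorescence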
U2OS cAMP counter: counter-screen for MC4R antagonists: nonselective cAMP signaling inhibitors | inhibition, % at 6.5 µM | shares compounds with MC4R antag cAMP | 26% of 1,600 active | parental U2OS, forskolin cAMP, LANCE TR-FRET;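 active means mean inhibition over triplicates above the low-control well mean plus 3 SD, set per campaign, cut at about 13% in these data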;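 further: signal is single emission at 671 nm which falls as cellular cAMP rises; 0% = forskolin-stimulated wells and 100% = buffer without forskolin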
MC4R antag conf: human MC4R cAMP antagonism confirmation | shares compounds with MC4R antag cAMP | MC4R-expressing cells, MTII-stimulated cAMP, TR-FRET | inhibition, % at 6.5 µM | 27% of 1,600 active | AID 602195; in the data active means inhibition above about 29%;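 further: 0% = agonist stimulated wells alone and 100% = agonist stimulated wells plus saturating reference antagonist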
Active calls of the source: *; . = no result given.

SMILES	TbMetRS inhib	iPSC survival up	Exocytosis inh	MC4R barr agon	MC4R antag cAMP	ABCB6 inh 2	U2OS cAMP counter	MC4R antag conf
CCCCOC(=O)c1ccc(NC(=O)c2c(O)[nH]c(=O)[nH]c2=O)cc1	0	3	-6	0	19	94	.	.
CCOCCCNC(=O)Cn1nc(-c2ccc(OC)c(OC)c2)ccc1=O	0	2	-3	-1	-3	89	.	.
C=CCn1c(O)c(C(CC)=Nc2cccc(C(=O)O)c2)c(=O)[nH]c1=O	1	-1	2	2	31*	98	1	6
Cc1ccc(NC(=O)CC[C@H]2O[C@@H](n3cnc4c(NC(=O)c5ccccc5)ncnc43)[C@H](O)[C@@H]2O)cc1C	0	4	-2	.	.	99	.	.
Cc1ccc(N2C(=O)NC(=O)/C(=C/c3cnn(-c4ccc(C)cc4)c3)C2=O)cc1	0	-2	46	2	5	100	.	.
COc1cccc(C(=O)C2CCCN(Cc3cccc4c3OCO4)C2)c1 (stereo not drawn)	0	4	0	-2	29*	101	4	11
C[C@H]1O[C@@H](OC2CC[C@]3(C=O)[C@H]4CC[C@]5(C)[C@@H](C6=CC(=O)OC6)CC[C@]5(O)[C@@H]4CC[C@]3(O)C2)CC2OC(C)(C)OC21 (stereo partly drawn)	-1	0	-10	40*	-3	104	.	.
COc1ccc(CN2Cc3cnnn3-c3ccccc3C2C#N)cc1 (stereo not drawn)	0	1	1	0	32*	99	5	27
NS(=O)(=O)c1ccc(-c2ccc(C=C3C(=O)NC(=O)NC3=O)o2)cc1	0	-1	-6	2	-1	94	.	.
COC(=O)C1=C(c2ccc(-c3ccccc3)c(F)c2)C[C@@H]2CC[C@H]1N2C(=O)NCc1cc(C)oc1C(F)(F)F	0	-3	17	1	22	100	.	.
CC1=C(O)C(=O)C=C2C1=CC=C1C2(C)CCC2(C)C3CC(C)(C(=O)O)CCC3(C)CCC12C (stereo not drawn)	0	-3	106*	-2	32*	88	-5	17
C#C[C@]1(O)CCC2C3C(=O)C=C4C(Cl)=CCC[C@]4(C)C3CC[C@@]21C (stereo partly drawn)	0	-2	3	-2	-8	104	.	.
COc1cccc(C(=O)C2CCCN(Cc3ccc4nonc4c3)C2)c1 (stereo not drawn)	0	-2	-3	1	-6	101	.	.
CC12CCC3C(CCC4(O)CC(O)CCC34C=NO)C1(O)CCC2C1=COC(=O)C1 (stereo not drawn)	0	-2	-5	26*	2	98	.	.
Cc1ccc(N2C(=O)NC(=O)/C(=C/c3ccoc3)C2=O)cc1	0	1	4	-2	33*	101	3	-2
O=C(N/N=C1/CN2CCC1CC2)c1cc2ccccc2cc1O	0	1	-3	0	19	103	.	.
CN1CCN(S(=O)(=O)c2cnc(Cl)c(Br)c2)CC1	0	-1	0	-2	7	100	.	.
O=C1NC(=O)C(=Cc2ccc(SC3CCCCC3)o2)C(=O)N1	0	-1	4	0	38*	103	11	26
C=CCN1CCC2(C)c3cc(O)ccc3CC1C2C (stereo not drawn)	0	-2	0	0	-1	98	.	.
CCOc1cc2[nH]c(=S)n(CCCC(=O)N3CCC4(CC3)OCCO4)c(=O)c2cc1OCC	0	4	0	-2	29*	94	2	8
COC(=O)C1=C(c2ccc(OCc3ccccc3)cc2)C[C@@H]2CC[C@H]1N2C(=O)NCc1ccc(F)cc1	-1	0	10	2	24	97	.	.
N#CC1c2ccccc2-n2nncc2CN1Cc1cc(Cl)cc(Cl)c1 (stereo not drawn)	1	-1	25	-1	20	102	.	.
